Compound activity as filed in PubChem BioAssay.
TRPC4 act: TRPC4 (mouse) channel activation; HEK293 TRPC4beta/mu-opioid, Fluo4 calcium fluorescence; active compounds read high; B-score at 10 µM; hit rate 0.49% among 310,000; Q9QUQ5; AID 2237;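 active means B-score above 5 SD of library B-scores, and initial fluorescence ratio not above library mean plus 5 SD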;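 further: positive B-score marks a calcium rise read as TRPC4 activation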
Target sequence (Q9QUQ5 whole entry, looked up): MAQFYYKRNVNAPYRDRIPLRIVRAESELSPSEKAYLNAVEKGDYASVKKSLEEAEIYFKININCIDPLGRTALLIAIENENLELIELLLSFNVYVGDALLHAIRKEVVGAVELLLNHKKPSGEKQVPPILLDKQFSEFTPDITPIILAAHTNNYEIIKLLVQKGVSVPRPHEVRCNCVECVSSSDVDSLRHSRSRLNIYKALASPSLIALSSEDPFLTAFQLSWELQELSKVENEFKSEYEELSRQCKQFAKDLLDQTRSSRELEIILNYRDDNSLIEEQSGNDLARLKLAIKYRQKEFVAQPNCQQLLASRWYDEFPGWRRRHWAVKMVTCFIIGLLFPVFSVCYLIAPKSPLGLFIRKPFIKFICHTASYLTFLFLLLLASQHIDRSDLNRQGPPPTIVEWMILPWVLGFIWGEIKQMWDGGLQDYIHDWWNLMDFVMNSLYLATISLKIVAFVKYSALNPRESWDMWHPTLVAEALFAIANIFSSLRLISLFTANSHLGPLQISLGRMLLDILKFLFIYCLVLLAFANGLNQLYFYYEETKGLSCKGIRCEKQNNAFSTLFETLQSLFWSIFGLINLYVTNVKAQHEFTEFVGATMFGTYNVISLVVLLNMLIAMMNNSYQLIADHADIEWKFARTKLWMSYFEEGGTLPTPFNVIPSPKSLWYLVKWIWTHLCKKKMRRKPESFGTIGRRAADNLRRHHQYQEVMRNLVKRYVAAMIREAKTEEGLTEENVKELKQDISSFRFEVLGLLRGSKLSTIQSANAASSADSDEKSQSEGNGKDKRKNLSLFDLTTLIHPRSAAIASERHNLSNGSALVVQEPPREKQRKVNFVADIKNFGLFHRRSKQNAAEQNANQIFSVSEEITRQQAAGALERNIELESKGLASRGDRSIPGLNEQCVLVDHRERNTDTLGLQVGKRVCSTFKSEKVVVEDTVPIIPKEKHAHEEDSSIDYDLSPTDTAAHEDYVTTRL
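Test system: HEK293 cells stably co-expressing mouse TRPC4beta and mu-opioid receptor | Schedule: Fluo4 dye loading 45 min at room temperature, 110 s recording | Measured by: Kinetic Fluo4 calcium fluorescence, 5 s baseline at 1 Hz | Evaluation: B score of integrated ratio | Controls: Buffer (low) and maximal DAMGO (high)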
TRPC4 potent: TRPC4 (mouse) allosteric potentiation | Q9QUQ5 | HEK293 TRPC4beta/mu-opioid, DAMGO EC20, Fluo-4 Ca2+ flux; active compounds read high | B-score at 10 µM | hit rate 0.42% among 310,000 | AID 2227;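 active means B-score of calcium response area above 5 SD of library B-scores, with initial fluorescence ratio within 5 SD of library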;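 further: B-score of integrated fluorescence ratio over time as area under calcium response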
TRPC6 activator: activators of mouse TRPC6 channel. B-score at 10 µM. hit rate 0.13% among 310,000. HEK293-TRPC6 membrane potential dye fluorescence; active compounds read high. Q61143;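 active means B-score of the integrated fluorescence ratio above library mean plus 3 SD, and starting fluorescence ratio within library mean plus 5 SD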;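 further: higher score means more depolarization so channel activation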
TRPC6 inhibitor: inhibitors of mouse TRPC6 channel | Q61143 | HEK293-TRPC6, membrane potential dye, ACh-evoked depolarization; active compounds read low | B-score at 10 µM | hit rate 1.1% among 310,000 | AID 2553;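 active means B-score under library mean minus 3 SD, initial fluorescence not abnormally high, positive integrated signal ratio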;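 further: B-score derived from integrated fluorescence ratio over the kinetic read; more negative B-score means stronger inhibition of depolarization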
DSG3 Ab inh: human desmoglein-3 autoantibody binding inhibition | P32926 | DSG3-coupled beads, scFv-anti-DSG3-GFP binding, flow cytometry; active compounds read low | binding (percent of control), % at 10 µM | hit rate 0.48% among 310,000 | AID 588358;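 active means binding more than 3 SD below its plate's average and above zero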;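 further: hits lower antibody fragment binding to DSG3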
TRPC4 inh: TRPC4 (mouse) channel inhibition; HEK293 TRPC4beta/mu-opioid, DAMGO-evoked Fluo4 calcium flux; active compounds read low; B-score at 10 µM; hit rate 0.39% among 300,000;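 active means B-score over 3 SD under the library average, no early fluorescence shift, positive overall ratio signal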
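Assay system – HEK293 line stably carrying TRPC4beta and mu-opioid receptor · Doses – single dose · Detection – Fluo4 calcium-dye fluorescence, kinetic read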
TRPC4 sel inh 2: second selectivity test of TRPC6 inhibitors: effect on mouse TRPC4 | shares compounds with TRPC6 inhibitor | HEK293 TRPC4/MOR, membrane potential dye fluorescence; channel activated by saturating DAMGO dose | inhibition, % at 10 µM | hit rate 42% among 920;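 active means compounds whose fluorescence signal differed from control wells by over 3 SD, either direction, in both duplicate plates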
TRPC4 spec: mouse TRPC4 off-target activity of TRPC6 inhibitors | shares compounds with TRPC6 inhibitor | HEK293 TRPC4/mu-opioid, membrane potential fluorescence | activity change, negative = inhibition, % at 10 µM | hit rate 61% among 920 | AID 2777;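 active means rise or fall in signal beyond 3 SD of buffer-only wells in both replicate plates, either sign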;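 further: integrated kinetic ratio of fluorescence range over baseline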
HEK293 MPD ctr 2-1: parental HEK293 nonspecific activity of TRPC6 inhibitors, second screen. shares compounds with TRPC6 inhibitor. parental HEK293 membrane potential dye fluorescence; maximal acetylcholine challenge after compound addition. signal change vs control, % at 10 µM. hit rate 31% among 920. AID 2779;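 active means membrane potential signal moving either way by over 3 SD of the maximum-effect control, in both duplicate plates, meaning non-specific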
HEK293 MPD ctr-1: parental HEK293 nonspecific activity of TRPC6 inhibitors; membrane potential signal change, % at 10 µM; parental HEK293 membrane potential dye fluorescence; hit rate 60% among 920; shares compounds with TRPC6 inhibitor; AID 2780;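 active means membrane potential signal shifting up or down by more than 3 SD of buffer-only wells, on both duplicate plates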
HEK293 MPD ctr-2: counter-screen for TRPC6 modulators: effect in parental HEK293 cells. AID 488924. membrane potential signal change, % at 10 µM. membrane potential dye fluorescence. hit rate 51% among 2,400. shares compounds with TRPC6 inhibitor;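 active means membrane potential signal moves up or down beyond 5 SD from buffer-only wells, on both duplicate plates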
HEK293 MPD ctr 2-2: second check of TRPC6 modulator effects in parental HEK293 cells; membrane potential dye fluorescence; after compound, maximal acetylcholine stimulation; hit rate 14% among 2,400; AID 488926; inhibition, % at 10 µM; shares compounds with TRPC6 inhibitor;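 active means membrane potential signal drops by more than 5 SD from the mean control signal, in both duplicate plates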;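 further: plate controls were acetylcholine ECmax control wells for no effect and buffer only wells for full effect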
TRPC4 ctr mod: tests whether TRPC6 modulators also affect mouse TRPC4. shares compounds with TRPC6 inhibitor. HEK293 TRPC4/mu-opioid, membrane potential fluorescence. percent change from control (negative = decrease, positive = increase), % at 10 µM. hit rate 69% among 2,400. AID 488927;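 active means membrane potential signal moved up or down beyond 5 SD of buffer control wells, in both duplicate plates, actives on both sides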;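 further: plate controls were assay buffer wells for no effect and DAMGO maximal-effect wells for full effect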
TRPC4/MOR inh 2: second check of whether TRPC6 modulators also affect mouse TRPC4; shares compounds with TRPC6 inhibitor; hit rate 55% among 2,400; AID 488928; inhibition, % at 10 µM; HEK293 TRPC4/mu-opioid, membrane potential dye fluorescence; stimulated with maximal-effect DAMGO;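 active means drop in membrane potential signal beyond 5 SD of the control wells in both duplicate plates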;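 further: TRPC4 counter screen for TRPC6 hits run under conditions tuned for TRPC6 not TRPC4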
TRPC6 inh conf: mouse TRPC6 inhibitor confirmation; shares compounds with TRPC6 inhibitor; HEK293-TRPC6, membrane potential dye, ACh-evoked depolarization; inhibition, % at 10 µM; hit rate 43% among 3,300; AID 488960;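 active means fluorescence ratio falls more than 5 SD below the full-stimulation control mean, in both duplicate runs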;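 further: integrated fluorescence ratio of peak minus minimum over baseline after agonist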
TRPC6 act confirm: confirmation of mouse TRPC6 activators; hit rate 11% among 2,800; AID 488961; activation, % at 10 µM; shares compounds with TRPC6 inhibitor; HEK293-TRPC6 membrane potential dye fluorescence, FDSS;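 active means ratio signal rise beyond 5 SD above unstimulated control wells' mean, seen in both duplicate runs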;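 further: plate controls were buffer EC0 wells for no effect and acetylcholine ECmax response for full effect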
Numbers without * were called inactive; i = inactive; nt = not tested or not shown. Shown are actives, neighbours in structure and some others; about 2.5% of the full set was active somewhere.

SMILES	TRPC4 act	TRPC4 potent	TRPC6 activator	TRPC6 inhibitor	DSG3 Ab inh	TRPC4 inh	HEK293 MPD ctr-2	HEK293 MPD ctr 2-2	TRPC4 ctr mod	TRPC4/MOR inh 2	TRPC6 inh conf	TRPC6 act confirm	others
N#Cc1c2ccc(OCC(=O)NCc3ccco3)cc2n2ccccc12	i	i	i	i	88.6	i	nt	nt	nt	nt	nt	nt
COCCCn1c(=N)c(C(=O)NCC2CCCO2)cc2c(=O)n3cccc(C)c3nc21 (configuration not stated)	i	i	i	-6.38*	102.8	i	146.0%*	79.5%*	20.5%*	27.5%*	40.5%*	i
CCC(C)[C@H]1COCCS(=O)(=O)N1Cc1ccccc1 (some centres not stated)	i	i	i	i	102.0	i	nt	nt	nt	nt	nt	nt
COc1cc2ccccc2cc1C(=O)Nc1ccc(N2CCN(C)CC2)cc1	i	i	i	-5.54*	102.5	i	i	i	-11.5%*	64.0%*	59.5%*	i
COc1ccc(S(=O)(=O)N2CCC(NC(=O)c3ccccc3)CC2)cc1	i	i	i	i	89.7	i	nt	nt	nt	nt	nt	nt
Cc1ccnc(SCC(=O)NC2CC2)n1	i	i	i	i	107.2	i	nt	nt	nt	nt	nt	nt
Cc1noc(NS(=O)(=O)c2ccc(NC(=O)COc3ccc(Cl)cc3Cl)cc2)c1C	i	i	i	-5.79*	94.7	i	i	i	i	i	i	i
c1ccc2nc3c(nc2c1)c1ccccc1n3CCN1CCOCC1	i	i	i	-5.12*	102.2	i	i	i	-8.5%*	34.0%*	i	i
CCCOc1ccc(C(=O)N(CC(C)C)c2c(N)n(Cc3ccccc3)c(=O)[nH]c2=O)cc1	i	i	i	i	109.3	i	nt	nt	nt	nt	nt	nt
Cc1ccc(Nc2nc3ccccc3c(=O)[nH]2)cc1C	i	i	i	i	86.0	i	nt	nt	nt	nt	nt	nt
Cc1cccc(C(=O)NC(=S)Nc2ccccc2C(=O)O)c1	i	i	i	i	99.4	i	nt	nt	nt	nt	nt	nt
CCN(CC)S(=O)(=O)c1ccc(C(=O)Nc2nnc(-c3ccco3)o2)cc1	i	i	i	i	98.3	i	nt	nt	nt	nt	nt	nt
Cc1cc(-c2ccc(Cl)cc2Cl)c(C#N)c(=O)[nH]1	i	i	i	i	106.0	i	nt	nt	nt	nt	nt	nt
COC(=O)c1ccc(-c2noc(CN(Cc3nccn3C)C(C)C)n2)cc1	i	i	i	-5.08*	103.8	i	i	i	i	i	i	i
CCOC(=O)c1ccccc1NC(=O)COC(=O)CC1CCCCC1	i	i	i	i	117.2	i	nt	nt	nt	nt	nt	nt
CCOC(=O)CSc1nc2c(sc(=S)n2-c2ccccc2OC)c(=O)n1-c1ccccc1OC	i	i	i	i	90.9	i	nt	nt	nt	nt	nt	nt
c1ccc2c(c1)OCC(c1csc3ncnc(N4CCOCC4)c13)O2 (configuration not stated)	i	i	i	i	100.2	i	nt	nt	nt	nt	nt	nt
CCOC(=O)c1cnc2c(C)cc(C)cc2c1NCCCN1CCOCC1	i	i	i	-8.77*	108.8	i	nt	nt	nt	nt	65.2%*	i	TRPC4 sel inh 2=70.5%*;TRPC4 spec=i;HEK293 MPD ctr 2-1=-14.0%*;HEK293 MPD ctr-1=i
CC(C)(C)NC(=O)C(c1ccc(F)cc1)N(Cc1ccco1)C(=O)CCC(=O)Nc1ccccn1 (configuration not stated)	i	i	i	-6*	101.5	i	354.5%*	i	77.5%*	i	i	nt
CCOC(=O)N1CCN(Cc2ccc3ccccc3c2)CC1	i	i	i	i	98.7	i	nt	nt	nt	nt	nt	nt
Cc1noc(C)c1N=Nc1ccc(Br)cc1C(=O)O	i	i	i	i	102.5	i	nt	nt	nt	nt	nt	nt
O=C(O)c1ccccc1N/N=C/c1cc(Br)cc(Br)c1O	i	i	i	-6.55*	93.3	-9*	i	i	-11.0%*	74.5%*	i	i
O=C(c1ccc(-n2cncn2)c([N+](=O)[O-])c1)N1CCN(S(=O)(=O)c2ccc(F)c(F)c2)CC1	i	i	i	i	117.8	i	nt	nt	nt	nt	nt	nt
C/C(=N\Nc1nc2ccccc2[nH]1)c1ccc2c(c1)OCO2	i	i	i	-10.2*	128.4	-8*	nt	nt	nt	nt	58.5%*	i	TRPC4 sel inh 2=40.5%*;TRPC4 spec=-19.5%*;HEK293 MPD ctr 2-1=37.5%*;HEK293 MPD ctr-1=-346.5%*
COc1cc(/C=C2\SC(=O)N(CCN)C2=O)ccc1OS(=O)(=O)c1cc(C)ccc1C	i	i	i	-7.22*	116.7	i	nt	nt	nt	nt	i	i	TRPC4 sel inh 2=i;TRPC4 spec=i;HEK293 MPD ctr 2-1=i;HEK293 MPD ctr-1=i
CCN(CC)CC#CC(O)(c1ccccc1)c1ccccc1	i	i	i	-13.7*	97.4	i	nt	nt	nt	nt	80.2%*	i	TRPC4 sel inh 2=i;TRPC4 spec=1.8%*;HEK293 MPD ctr 2-1=-31.0%*;HEK293 MPD ctr-1=5.0%*
CCOC(=O)c1cnc2ccc(C)cc2c1NCCN1CCOCC1	i	i	i	-5.06*	94.2	i	i	i	15.0%*	34.0%*	42.5%*	i
